Measurements from ChEMBL document CHEMBL3124838, “Discovery of 6-aryl-azabenzimidazoles that inhibit the TBK1/IKK-ε kinases” (Bioorg Med Chem Lett, 2014).

What was measured:
[1] = target: T1, Cytoplasmic tyrosine-protein kinase BMX (Homo sapiens) (UniProt P51813); assay: Inhibition of human BMX assessed as residual activity at 1 uM relative to control
T1 sequence (whole entry): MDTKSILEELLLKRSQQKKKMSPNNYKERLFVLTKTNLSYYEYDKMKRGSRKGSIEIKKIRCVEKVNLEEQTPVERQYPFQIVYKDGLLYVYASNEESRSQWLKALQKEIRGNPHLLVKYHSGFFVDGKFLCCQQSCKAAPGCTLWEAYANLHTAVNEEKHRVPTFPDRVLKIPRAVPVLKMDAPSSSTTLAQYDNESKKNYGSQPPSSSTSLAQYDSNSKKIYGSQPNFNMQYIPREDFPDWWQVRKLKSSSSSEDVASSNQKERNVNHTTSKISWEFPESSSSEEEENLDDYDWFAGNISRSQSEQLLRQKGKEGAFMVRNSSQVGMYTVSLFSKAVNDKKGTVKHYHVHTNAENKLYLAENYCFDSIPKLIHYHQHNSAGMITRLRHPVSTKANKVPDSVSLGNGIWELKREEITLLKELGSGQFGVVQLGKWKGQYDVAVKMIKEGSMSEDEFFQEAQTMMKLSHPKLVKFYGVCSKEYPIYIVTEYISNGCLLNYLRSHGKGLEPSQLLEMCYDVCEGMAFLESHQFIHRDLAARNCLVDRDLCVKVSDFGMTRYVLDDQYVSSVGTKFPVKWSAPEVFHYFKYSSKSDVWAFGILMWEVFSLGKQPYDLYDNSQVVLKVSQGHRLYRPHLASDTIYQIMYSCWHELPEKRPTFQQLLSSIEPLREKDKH

[2] = target: Insulin receptor (Homo sapiens) (UniProt P06213); assay: Inhibition of human activated IR assessed as residual activity at 1 uM relative to control
[3] = target: RAC-beta serine/threonine-protein kinase (Homo sapiens) (UniProt P31751); assay: Inhibition of human PKBbeta assessed as residual activity at 1 uM relative to control
[4] = target: Dual specificity mitogen-activated protein kinase kinase 1 (Homo sapiens) (UniProt Q02750); assay: Inhibition of human MEK1 assessed as residual activity at 1 uM relative to control
[5] = target: Proto-oncogene tyrosine-protein kinase Src (Homo sapiens) (UniProt P12931); assay: Inhibition of human cSRC assessed as residual activity at 1 uM relative to control
[6] = target: Tyrosine-protein kinase Lck (Homo sapiens) (UniProt P06239); assay: Inhibition of human LCK assessed as residual activity at 1 uM relative to control
[7] = target: T2, Serine/threonine-protein kinase TBK1 (Homo sapiens, UniProt Q9UHD2); assay: Inhibition of TBK1 in HEK293 cells after 4.5 hrs by ISRE-luciferase reporter gene assay in presence of poly I:C; type: cell-based
T2 sequence (Q9UHD2 whole entry): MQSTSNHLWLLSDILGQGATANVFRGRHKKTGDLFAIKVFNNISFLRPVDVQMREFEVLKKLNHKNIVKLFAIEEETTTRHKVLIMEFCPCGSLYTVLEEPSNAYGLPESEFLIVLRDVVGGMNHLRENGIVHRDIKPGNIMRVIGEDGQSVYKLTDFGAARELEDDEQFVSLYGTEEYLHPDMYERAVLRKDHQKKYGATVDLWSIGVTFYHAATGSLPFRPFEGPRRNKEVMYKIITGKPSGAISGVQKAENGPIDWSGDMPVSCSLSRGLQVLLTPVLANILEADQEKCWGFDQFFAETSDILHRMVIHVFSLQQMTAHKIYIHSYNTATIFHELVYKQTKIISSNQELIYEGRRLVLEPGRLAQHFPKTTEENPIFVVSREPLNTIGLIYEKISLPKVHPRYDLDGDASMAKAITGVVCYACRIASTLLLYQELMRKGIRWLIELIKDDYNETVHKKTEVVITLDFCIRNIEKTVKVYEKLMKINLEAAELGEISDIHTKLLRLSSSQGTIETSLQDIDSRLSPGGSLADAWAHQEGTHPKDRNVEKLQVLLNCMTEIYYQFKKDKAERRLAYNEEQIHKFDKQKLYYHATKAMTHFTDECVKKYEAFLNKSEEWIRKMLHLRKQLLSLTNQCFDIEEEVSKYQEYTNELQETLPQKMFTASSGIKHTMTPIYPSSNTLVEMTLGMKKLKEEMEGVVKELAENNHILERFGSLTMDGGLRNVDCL

[8] = target: T3, Inhibitor of nuclear factor kappa-B kinase subunit epsilon (Homo sapiens, UniProt Q14164); assay: Inhibition of IKK-epsilon (unknown origin) using 5FAM-AKELDQGSLCTpSFVGTLQ-NH2 as substrate by microfluidic mobility shift assay
T3 sequence (Q14164 whole entry): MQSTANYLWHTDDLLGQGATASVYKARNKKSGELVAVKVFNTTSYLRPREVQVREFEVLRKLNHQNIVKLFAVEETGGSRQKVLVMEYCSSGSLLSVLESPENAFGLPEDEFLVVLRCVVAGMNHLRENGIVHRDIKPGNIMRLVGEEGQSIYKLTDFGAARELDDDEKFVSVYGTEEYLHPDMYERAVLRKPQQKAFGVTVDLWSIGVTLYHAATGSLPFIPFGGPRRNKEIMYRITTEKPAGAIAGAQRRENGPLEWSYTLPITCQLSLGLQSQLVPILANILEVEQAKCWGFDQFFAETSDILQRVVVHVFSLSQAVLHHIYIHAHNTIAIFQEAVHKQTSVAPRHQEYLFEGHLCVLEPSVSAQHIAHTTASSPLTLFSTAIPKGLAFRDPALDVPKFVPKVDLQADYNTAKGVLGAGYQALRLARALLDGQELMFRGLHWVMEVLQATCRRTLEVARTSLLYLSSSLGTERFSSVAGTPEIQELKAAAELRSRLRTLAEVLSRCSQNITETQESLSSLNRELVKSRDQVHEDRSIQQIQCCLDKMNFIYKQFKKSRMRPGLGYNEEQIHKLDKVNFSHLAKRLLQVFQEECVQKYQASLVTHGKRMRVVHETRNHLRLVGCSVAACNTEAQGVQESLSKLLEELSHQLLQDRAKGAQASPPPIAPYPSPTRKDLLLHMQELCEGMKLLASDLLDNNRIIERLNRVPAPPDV
In short: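 Recombinant IKK-ε (4 nM) in HEPES buffer with 1.5 µM 5FAM-labelled peptide substrate, ATP at its K_M, and 10 mM MgCl2. The 10-point titration used half-log serial dilutions. Reactions ran at room temperature for a set time, were quenched with EDTA-containing HEPES, and were read by microfluidic mobility shift. Percent inhibition came from the ratio of phosphorylated to total peptide.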

[9] = target: Hepatocyte growth factor receptor (Homo sapiens) (UniProt P08581); assay: Inhibition of human MET assessed as residual activity at 1 uM relative to control
[10] = target: Mast/stem cell growth factor receptor Kit (Homo sapiens) (UniProt P10721); assay: Inhibition of human cKIT assessed as residual activity at 1 uM relative to control
[11] = target: Serine/threonine-protein kinase mTOR (Homo sapiens) (UniProt P42345); assay: Inhibition of human mTOR assessed as residual activity at 1 uM relative to control

Sequence of Dual specificity mitogen-activated protein kinase kinase 1 (Homo sapiens) (Q02750 whole entry): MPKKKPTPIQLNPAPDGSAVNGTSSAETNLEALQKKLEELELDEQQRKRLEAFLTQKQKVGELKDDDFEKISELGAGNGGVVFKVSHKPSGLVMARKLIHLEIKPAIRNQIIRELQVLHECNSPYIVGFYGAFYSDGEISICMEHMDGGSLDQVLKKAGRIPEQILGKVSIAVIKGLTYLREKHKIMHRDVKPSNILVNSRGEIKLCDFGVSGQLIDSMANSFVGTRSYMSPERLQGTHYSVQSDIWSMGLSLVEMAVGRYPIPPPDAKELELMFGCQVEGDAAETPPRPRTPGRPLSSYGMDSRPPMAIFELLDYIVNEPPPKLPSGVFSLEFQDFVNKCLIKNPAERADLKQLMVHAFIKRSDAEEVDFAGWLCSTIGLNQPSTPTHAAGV
Sequence of Proto-oncogene tyrosine-protein kinase Src (Homo sapiens) (P12931 2-536 limits assumed): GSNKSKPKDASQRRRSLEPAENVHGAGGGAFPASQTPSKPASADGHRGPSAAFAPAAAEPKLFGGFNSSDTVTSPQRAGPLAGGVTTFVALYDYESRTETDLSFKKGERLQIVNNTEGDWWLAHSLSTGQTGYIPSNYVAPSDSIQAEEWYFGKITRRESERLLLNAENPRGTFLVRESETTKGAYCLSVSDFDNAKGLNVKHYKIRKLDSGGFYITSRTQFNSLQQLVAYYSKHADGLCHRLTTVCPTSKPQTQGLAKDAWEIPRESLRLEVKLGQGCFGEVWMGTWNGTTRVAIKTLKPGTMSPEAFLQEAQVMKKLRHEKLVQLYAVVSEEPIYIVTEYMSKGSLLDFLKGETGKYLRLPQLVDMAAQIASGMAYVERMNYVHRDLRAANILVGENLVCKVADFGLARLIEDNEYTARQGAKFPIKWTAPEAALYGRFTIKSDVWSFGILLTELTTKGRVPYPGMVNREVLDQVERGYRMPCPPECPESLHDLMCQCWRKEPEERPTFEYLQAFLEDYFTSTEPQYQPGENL
Sequence of Tyrosine-protein kinase Lck (Homo sapiens) (P06239 2-509 limits assumed): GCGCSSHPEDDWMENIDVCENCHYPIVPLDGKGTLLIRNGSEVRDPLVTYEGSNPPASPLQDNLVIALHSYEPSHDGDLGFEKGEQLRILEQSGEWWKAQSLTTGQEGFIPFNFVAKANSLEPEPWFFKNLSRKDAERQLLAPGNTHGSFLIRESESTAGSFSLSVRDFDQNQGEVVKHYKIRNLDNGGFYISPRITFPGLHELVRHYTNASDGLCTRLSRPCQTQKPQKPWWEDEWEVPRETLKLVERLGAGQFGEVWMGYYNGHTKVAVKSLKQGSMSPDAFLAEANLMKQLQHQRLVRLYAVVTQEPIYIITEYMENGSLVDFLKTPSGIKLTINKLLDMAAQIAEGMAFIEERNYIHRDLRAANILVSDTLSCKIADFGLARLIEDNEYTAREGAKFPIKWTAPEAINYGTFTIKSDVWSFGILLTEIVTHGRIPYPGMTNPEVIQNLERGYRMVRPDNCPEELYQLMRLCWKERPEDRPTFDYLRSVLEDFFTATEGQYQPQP
Sequence of Insulin receptor (Homo sapiens) (P06213 28-758 limits assumed): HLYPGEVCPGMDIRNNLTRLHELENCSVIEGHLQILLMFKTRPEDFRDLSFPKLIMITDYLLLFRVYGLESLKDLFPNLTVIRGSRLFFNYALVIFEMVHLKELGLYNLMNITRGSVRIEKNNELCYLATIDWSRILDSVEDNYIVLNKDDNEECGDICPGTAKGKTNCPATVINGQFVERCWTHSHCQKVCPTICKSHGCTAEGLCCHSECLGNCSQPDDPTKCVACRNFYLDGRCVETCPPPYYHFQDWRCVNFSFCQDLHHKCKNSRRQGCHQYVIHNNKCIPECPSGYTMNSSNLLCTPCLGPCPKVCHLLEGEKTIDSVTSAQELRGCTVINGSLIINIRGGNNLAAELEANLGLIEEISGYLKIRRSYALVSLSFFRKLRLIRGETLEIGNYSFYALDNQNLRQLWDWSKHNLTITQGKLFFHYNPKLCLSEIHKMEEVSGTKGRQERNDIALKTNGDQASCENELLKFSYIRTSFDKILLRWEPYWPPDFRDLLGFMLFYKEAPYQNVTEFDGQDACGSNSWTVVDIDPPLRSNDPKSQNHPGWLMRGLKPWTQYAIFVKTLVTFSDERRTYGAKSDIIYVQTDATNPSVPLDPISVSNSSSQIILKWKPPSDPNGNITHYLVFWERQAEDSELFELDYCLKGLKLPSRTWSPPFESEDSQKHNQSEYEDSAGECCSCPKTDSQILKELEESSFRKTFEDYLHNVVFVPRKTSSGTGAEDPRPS
Sequence of Insulin receptor (Homo sapiens) (P06213 763-1382 limits assumed): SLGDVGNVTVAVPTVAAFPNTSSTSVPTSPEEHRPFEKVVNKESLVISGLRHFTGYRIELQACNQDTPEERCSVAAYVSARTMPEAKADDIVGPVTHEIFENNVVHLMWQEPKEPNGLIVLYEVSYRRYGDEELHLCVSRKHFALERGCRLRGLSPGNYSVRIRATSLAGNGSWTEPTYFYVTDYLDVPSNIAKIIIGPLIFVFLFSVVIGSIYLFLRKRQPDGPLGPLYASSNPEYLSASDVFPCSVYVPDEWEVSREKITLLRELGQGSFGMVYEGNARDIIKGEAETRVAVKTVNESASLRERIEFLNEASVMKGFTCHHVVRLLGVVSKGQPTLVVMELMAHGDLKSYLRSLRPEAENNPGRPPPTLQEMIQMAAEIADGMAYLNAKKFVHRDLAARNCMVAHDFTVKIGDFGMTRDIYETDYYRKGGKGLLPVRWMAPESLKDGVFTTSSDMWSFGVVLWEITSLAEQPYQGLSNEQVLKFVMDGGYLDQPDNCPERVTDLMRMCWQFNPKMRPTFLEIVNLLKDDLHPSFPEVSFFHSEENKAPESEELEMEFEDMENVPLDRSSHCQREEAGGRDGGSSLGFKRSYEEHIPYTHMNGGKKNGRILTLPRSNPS
Sequence of Hepatocyte growth factor receptor (Homo sapiens) (P08581 whole entry): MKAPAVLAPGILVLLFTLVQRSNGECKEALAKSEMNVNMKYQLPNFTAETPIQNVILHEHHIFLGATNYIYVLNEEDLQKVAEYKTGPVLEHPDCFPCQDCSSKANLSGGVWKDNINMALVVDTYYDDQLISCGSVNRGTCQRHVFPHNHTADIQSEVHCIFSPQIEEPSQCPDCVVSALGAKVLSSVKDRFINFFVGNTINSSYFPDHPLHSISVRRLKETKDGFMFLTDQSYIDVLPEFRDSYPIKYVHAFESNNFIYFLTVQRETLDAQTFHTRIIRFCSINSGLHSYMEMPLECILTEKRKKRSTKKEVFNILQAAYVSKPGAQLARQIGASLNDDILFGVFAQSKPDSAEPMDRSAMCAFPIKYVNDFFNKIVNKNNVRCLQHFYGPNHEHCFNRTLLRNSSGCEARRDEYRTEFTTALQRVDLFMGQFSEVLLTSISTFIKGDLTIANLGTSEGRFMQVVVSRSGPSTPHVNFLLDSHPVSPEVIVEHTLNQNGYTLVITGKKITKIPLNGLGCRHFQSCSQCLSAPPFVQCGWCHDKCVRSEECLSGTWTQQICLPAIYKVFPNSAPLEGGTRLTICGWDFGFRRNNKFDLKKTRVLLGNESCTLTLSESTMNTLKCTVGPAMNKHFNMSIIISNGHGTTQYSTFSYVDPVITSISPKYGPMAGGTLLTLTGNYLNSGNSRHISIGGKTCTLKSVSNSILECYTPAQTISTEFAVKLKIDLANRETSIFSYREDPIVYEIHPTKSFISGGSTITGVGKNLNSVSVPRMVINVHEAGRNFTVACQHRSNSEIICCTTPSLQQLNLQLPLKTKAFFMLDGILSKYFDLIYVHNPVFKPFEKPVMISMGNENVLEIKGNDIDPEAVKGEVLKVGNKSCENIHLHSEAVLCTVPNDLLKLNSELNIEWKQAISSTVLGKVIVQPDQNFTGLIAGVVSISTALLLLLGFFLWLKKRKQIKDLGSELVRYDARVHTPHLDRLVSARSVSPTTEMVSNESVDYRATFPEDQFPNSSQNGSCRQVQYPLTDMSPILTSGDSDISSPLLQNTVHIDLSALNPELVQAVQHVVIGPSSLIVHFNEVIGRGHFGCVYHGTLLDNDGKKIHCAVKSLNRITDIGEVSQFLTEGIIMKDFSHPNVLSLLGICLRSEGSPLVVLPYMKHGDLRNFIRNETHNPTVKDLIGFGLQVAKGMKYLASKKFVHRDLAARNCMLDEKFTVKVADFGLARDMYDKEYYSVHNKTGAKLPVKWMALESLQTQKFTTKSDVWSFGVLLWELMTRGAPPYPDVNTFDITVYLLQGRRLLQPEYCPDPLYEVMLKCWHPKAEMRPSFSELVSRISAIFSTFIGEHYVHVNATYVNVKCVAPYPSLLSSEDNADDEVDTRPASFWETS
Sequence of RAC-beta serine/threonine-protein kinase (Homo sapiens) (P31751 whole entry): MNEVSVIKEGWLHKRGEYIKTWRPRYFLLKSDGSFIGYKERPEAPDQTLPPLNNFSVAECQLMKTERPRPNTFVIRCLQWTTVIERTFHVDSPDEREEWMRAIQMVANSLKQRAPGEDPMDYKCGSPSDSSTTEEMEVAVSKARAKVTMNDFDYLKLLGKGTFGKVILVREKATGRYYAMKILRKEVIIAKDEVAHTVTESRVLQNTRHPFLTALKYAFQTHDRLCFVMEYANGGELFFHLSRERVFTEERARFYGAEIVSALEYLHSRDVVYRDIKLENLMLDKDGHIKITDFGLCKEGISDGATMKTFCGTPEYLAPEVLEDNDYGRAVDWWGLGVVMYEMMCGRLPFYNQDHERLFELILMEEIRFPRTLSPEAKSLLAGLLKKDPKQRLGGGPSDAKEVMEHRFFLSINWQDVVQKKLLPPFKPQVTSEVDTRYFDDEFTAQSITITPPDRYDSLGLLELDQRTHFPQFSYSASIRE

Row | Activity [1] [%] | Activity [2] [%] | Activity [3] [%] | Activity [4] [%] | Activity [5] [%] | Activity [6] [%] | IC50 [7] [µM] | IC50 [8] [µM] | Activity [9] [%] | Activity [10] [%] | Activity [11] [%] | SMILES
1 | 92 | 109 | 98 | 86 | 50 | 44 | 0.037 | 0.273 | 107 | 103 | 104 | COc1ccc(-c2nc3cc(-c4csc(C(=O)NCC(C)C)c4)cnc3[nH]2)cc1
2 | 105 | 100 | 93 | 90 | 47 | 31 | 0.078 | 1.75 | 111 | 107 | 110 | COc1ccc(-c2nc3cc(-c4csc(C(=O)NCCC(C)C)c4)cnc3[nH]2)cc1
3 | 100 | 96 | 90 | 89 | 85 | 64 | 0.03 | 0.497 | 114 | 112 | 102 | COc1ccc(-c2nc3cc(-c4csc(C(=O)NCC(C)(C)C)c4)cnc3[nH]2)cc1
